{"source": "ChEMBL document CHEMBL1125331", "about": "“6-Hydroxy-3-n-propyl-2,3,4,5-tetrahydro-1H-3-benzazepine and analogs: new centrally acting 5-HT1A receptor agonists” (J Med Chem, 1992)", "key": {"[1]": {"biological_target": "T1, 5-hydroxytryptamine receptor 1A (Rattus norvegicus, UniProt P19327)", "T1 sequence (P19327 whole entry)": "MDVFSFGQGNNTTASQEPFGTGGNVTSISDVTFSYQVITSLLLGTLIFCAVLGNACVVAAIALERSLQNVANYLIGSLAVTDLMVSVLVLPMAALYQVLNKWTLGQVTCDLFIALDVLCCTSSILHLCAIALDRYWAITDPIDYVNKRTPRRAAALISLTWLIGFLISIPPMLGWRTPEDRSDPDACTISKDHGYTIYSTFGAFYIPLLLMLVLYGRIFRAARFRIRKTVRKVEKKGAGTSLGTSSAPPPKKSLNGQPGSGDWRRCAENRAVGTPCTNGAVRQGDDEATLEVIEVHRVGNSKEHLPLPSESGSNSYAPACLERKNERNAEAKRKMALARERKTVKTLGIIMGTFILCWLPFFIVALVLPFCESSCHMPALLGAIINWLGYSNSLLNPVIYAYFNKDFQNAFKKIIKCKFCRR", "test": "Inhibitory activity against 5-hydroxytryptamine 1A receptor in rats, using [3H]8-OH-DPAT as radioligand", "how_it_was_run": "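Rat whole-brain membranes (minus brainstem and cerebellum) in 50 mM Tris pH 8.0 with 120 mM NaCl, 4 mM CaCl2, 4 mM MgCl2 and 10 μM pargyline. Rapid filtration, then scintillation counting. Nonspecific binding defined with 10 μM 5-HT. IC50 by semi-log plot and linear regression.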"}, "D(2) dopamine receptor": {"biological_target": "D(2) dopamine receptor (Rattus norvegicus, UniProt P61169)", "sequence (P61169 whole entry)": "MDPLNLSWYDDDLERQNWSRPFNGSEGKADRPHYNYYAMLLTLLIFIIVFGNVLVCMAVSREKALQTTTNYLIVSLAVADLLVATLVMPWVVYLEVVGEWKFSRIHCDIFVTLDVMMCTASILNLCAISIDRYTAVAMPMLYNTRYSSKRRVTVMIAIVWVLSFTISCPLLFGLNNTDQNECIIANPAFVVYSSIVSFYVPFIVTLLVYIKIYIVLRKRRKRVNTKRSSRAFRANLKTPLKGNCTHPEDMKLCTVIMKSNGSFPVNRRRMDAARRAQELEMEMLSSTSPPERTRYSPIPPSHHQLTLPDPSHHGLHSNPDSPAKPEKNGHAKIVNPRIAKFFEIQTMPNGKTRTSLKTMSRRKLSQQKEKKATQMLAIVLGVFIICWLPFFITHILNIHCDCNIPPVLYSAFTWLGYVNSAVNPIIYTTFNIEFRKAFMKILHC", "test": "Inhibitory activity against Dopamine receptor D2 in rats using [3H]spiperone as radioligand", "how_it_was_run": "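Rat striatal membranes in 50 mM potassium phosphate buffer pH 7.4 were incubated with 0.5 nM [3H]spiperone for 10 min at 37 °C. Specific binding was defined with 10 μM 6,7-ADTN.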"}, "Rattus norvegicus [2]": {"system": "Rattus norvegicus", "test": "Effect evaluated in vivo on 5-HTP accumulation in limbic system at a dose 3.1 umol/kg (s.c.)", "type": "functional", "how_it_was_run": "(§1)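 Male Sprague-Dawley rats (200–300 g) were pretreated with reserpine 5 mg/kg sc 18 h before. Test compound was given sc at 5 mL/kg in neutral solution. 5-HT synthesis rate was indexed by […] 5-HTP accumulation after decarboxylase inhibition with NSD 1015, measured by HPLC-electrochemical detection. Dose-response used 4–6 dose levels, n = 4.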"}, "Rattus norvegicus [3]": {"system": "Rattus norvegicus", "test": "Effect evaluated in vivo on 5-HTP accumulation in limbic system at a dose 50 umol/kg (s.c.)", "type": "functional", "how_it_was_run": "as §1"}, "Rattus norvegicus [4]": {"system": "Rattus norvegicus", "test": "Effect evaluated in vivo on 5-HTP accumulation in limbic system at a dose 6.25 umol/kg (p.o.)", "type": "functional", "how_it_was_run": "(§2)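 Oral dosing in male Sprague-Dawley rats (200–300 g) pretreated with reserpine 5 mg/kg sc 18 h before. After decarboxylase inhibition with NSD 1015, brain 5-HTP or dopa accumulation (HPLC-electrochemical detection) indexed 5-HT synthesis, DA synthesis (limbic) or NE synthesis (hemispheres, mainly cortex).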"}, "Rattus norvegicus [5]": {"system": "Rattus norvegicus", "test": "Effect evaluated in vivo on NE synthesis in NE-rich hemispheres at a 0.78 dose uM/kg(sc)", "type": "functional", "how_it_was_run": "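Rats pretreated with reserpine 5 mg/kg sc 18 h before received test compound sc at 5 mL/kg in neutral solution. After decarboxylase inhibition with NSD 1015, dopa accumulation in hemispheres (mainly cortex) was measured by HPLC-electrochemical detection as an index of NE synthesis. Dose-response used 4–6 dose levels, n = 4.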"}, "Rattus norvegicus [6]": {"system": "Rattus norvegicus", "test": "Effect evaluated in vivo on 5-HTP accumulation in corpus striatum at a dose 100 umol/kg (p.o.)", "type": "functional", "how_it_was_run": "(§3)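 Male Sprague-Dawley rats (200–300 g) were pretreated with reserpine 5 mg/kg sc 18 h beforehand. Test drug was given at neutral pH, 5 mL/kg. Aromatic amino acid decarboxylase was blocked with NSD 1015. 5-HTP in the dissected brain region was assayed by HPLC with electrochemical detection.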"}, "Rattus norvegicus [7]": {"system": "Rattus norvegicus", "test": "Effect evaluated in vivo on 5-HTP accumulation in corpus striatum at a dose 12.5 umol/kg (s.c.)", "type": "functional", "how_it_was_run": "as §3"}, "Rattus norvegicus [8]": {"system": "Rattus norvegicus", "test": "Effect evaluated in vivo on 5-HTP accumulation in corpus striatum at a dose 25 umol/kg (p.o.)", "type": "functional", "how_it_was_run": "as §3"}, "Rattus norvegicus [9]": {"system": "Rattus norvegicus", "test": "Effect evaluated in vivo on 5-HTP accumulation in corpus striatum at a dose 3.1 umol/kg (s.c.)", "type": "functional", "how_it_was_run": "as §3"}, "Rattus norvegicus [10]": {"system": "Rattus norvegicus", "test": "Effect evaluated in vivo on 5-HTP accumulation in corpus striatum after perioral administration", "type": "functional", "how_it_was_run": "as §3"}, "Rattus norvegicus [11]": {"system": "Rattus norvegicus", "test": "Effect evaluated in vivo on 5-HTP accumulation in limbic system after perioral administration", "type": "functional", "how_it_was_run": "as §3"}, "Rattus norvegicus [12]": {"system": "Rattus norvegicus", "test": "Effect evaluated in vivo on 5-HTP accumulation in limbic system after subcutaneous administration", "type": "functional", "settings": "sc", "how_it_was_run": "as §3"}, "Rattus norvegicus [13]": {"system": "Rattus norvegicus", "test": "Effect evaluated in vivo on NE synthesis in NE-rich hemispheres after perioral administration", "type": "functional", "how_it_was_run": "as §2"}, "Rattus norvegicus [14]": {"system": "Rattus norvegicus", "test": "Effect evaluated in vivo on 5-HTP accumulation in corpus striatum at a dose 50 umol/kg (s.c.)", "type": "functional", "how_it_was_run": "as §3"}, "Rattus norvegicus [15]": {"system": "Rattus norvegicus", "test": "Effect evaluated in vivo on 5-HTP accumulation in corpus striatum at a dose 6.25 umol/kg (p.o.)", "type": "functional", "how_it_was_run": "as §3"}, "Rattus norvegicus [16]": {"system": "Rattus norvegicus", "test": "Effect evaluated in vivo on 5-HTP accumulation in limbic system at a dose 0.78 umol/kg (s.c.)", "type": "functional", "how_it_was_run": "as §3"}, "Rattus norvegicus [17]": {"system": "Rattus norvegicus", "test": "Effect evaluated in vivo on 5-HTP accumulation in limbic system at a dose 1.56 umol/kg (p.o.)", "type": "functional", "how_it_was_run": "as §2"}, "Rattus norvegicus [18]": {"system": "Rattus norvegicus", "test": "Effect evaluated in vivo on 5-HTP accumulation in limbic system at a dose 100 umol/kg (p.o.)", "type": "functional", "how_it_was_run": "as §2"}, "Rattus norvegicus [19]": {"system": "Rattus norvegicus", "test": "Effect evaluated in vivo on 5-HTP accumulation in limbic system at a dose 12.5 umol/kg (s.c.)", "type": "functional", "how_it_was_run": "as §1"}, "Rattus norvegicus [20]": {"system": "Rattus norvegicus", "test": "Effect evaluated in vivo on 5-HTP accumulation in limbic system at a dose 25 umol/kg (p.o.)", "type": "functional", "how_it_was_run": "as §2"}, "Rattus norvegicus [21]": {"system": "Rattus norvegicus", "test": "Effect evaluated in vivo on 5-HTP accumulation in NE-rich hemispheres after subcutaneous administration", "type": "functional", "settings": "sc", "how_it_was_run": "as §3"}, "Rattus norvegicus [22]": {"system": "Rattus norvegicus", "test": "Effect evaluated in vivo on 5-HTP accumulation in NE-rich hemispheres at a 1.56 dose uM/kg(po)", "type": "functional", "how_it_was_run": "as §3"}, "Rattus norvegicus [23]": {"system": "Rattus norvegicus", "test": "Effect evaluated in vivo on 5-HTP accumulation in NE-rich hemispheres at a 100 dose uM/kg(po)", "type": "functional", "how_it_was_run": "as §3"}, "Rattus norvegicus [24]": {"system": "Rattus norvegicus", "test": "Effect evaluated in vivo on 5-HTP accumulation in NE-rich hemispheres at a 12.5 dose uM/kg(sc)", "type": "functional", "how_it_was_run": "as §3"}, "Rattus norvegicus [25]": {"system": "Rattus norvegicus", "test": "Effect evaluated in vivo on 5-HTP accumulation in NE-rich hemispheres at a 25 dose uM/kg(po)", "type": "functional", "how_it_was_run": "as §3"}, "Rattus norvegicus [26]": {"system": "Rattus norvegicus", "test": "Effect evaluated in vivo on 5-HTP accumulation in NE-rich hemispheres at a 3.1 dose uM/kg(sc)", "type": "functional", "how_it_was_run": "as §3"}, "Rattus norvegicus [27]": {"system": "Rattus norvegicus", "test": "Effect evaluated in vivo on 5-HTP accumulation in NE-rich hemispheres at a 50 dose uM/kg(sc)", "type": "functional", "how_it_was_run": "as §3"}, "Rattus norvegicus [28]": {"system": "Rattus norvegicus", "test": "Effect evaluated in vivo on 5-HTP accumulation in NE-rich hemispheres at a 6.25d ose uM/kg(po)", "type": "functional", "how_it_was_run": "as §3"}, "Rattus norvegicus [29]": {"system": "Rattus norvegicus", "test": "Effect evaluated in vivo on 5-HTP accumulation in corpus striatum after subcutaneous administration", "type": "functional", "settings": "sc", "how_it_was_run": "as §3"}, "Rattus norvegicus [30]": {"system": "Rattus norvegicus", "test": "Effect evaluated in vivo on 5-HTP accumulation in corpus striatum at a dose 0.78 umol/kg (s.c.)", "type": "functional", "how_it_was_run": "as §3"}, "Rattus norvegicus [31]": {"system": "Rattus norvegicus", "test": "Effect evaluated in vivo on 5-HTP accumulation in corpus striatum at a dose 1.56 umol/kg (p.o.)", "type": "functional", "how_it_was_run": "as §3"}, "Rattus norvegicus [32]": {"system": "Rattus norvegicus", "test": "The compound was tested in vivo for locomotor activity in rats at 50 umol/kg after subcutaneous administration", "type": "functional", "how_it_was_run": "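Male Sprague-Dawley rats received reserpine 5 mg/kg sc in the neck 18 h before testing. Test compound was given sc in the neck (n = 4). Rats were placed singly in photocell motility meters immediately after dosing, and counts were accumulated over 30 min (tests 9 a.m.–1 p.m.). Gross behaviour, including 5-HT syndrome, was observed throughout.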"}}, "data": [{"compound": "CCCN1CCc2cccc(OC)c2CC1", "values": [{"measurement": "IC50", "setting": "[1]", "value": 0.063, "unit": "µM"}, {"measurement": "IC50", "setting": "D(2) dopamine receptor", "value": 3.6, "unit": "µM"}, {"measurement": "Control", "setting": "Rattus norvegicus [2]", "value": 48, "unit": "%"}, {"measurement": "Control", "setting": "Rattus norvegicus [3]", "value": 61, "unit": "%"}, {"measurement": "Control", "setting": "Rattus norvegicus [4]", "value": 77, "unit": "%"}, {"measurement": "Control", "setting": "Rattus norvegicus [5]", "value": 92, "unit": "%"}, {"measurement": "Control", "setting": "Rattus norvegicus [6]", "value": 56, "unit": "%"}, {"measurement": "Control", "setting": "Rattus norvegicus [7]", "value": 48, "unit": "%"}, {"measurement": "Control", "setting": "Rattus norvegicus [8]", "value": 65, "unit": "%"}, {"measurement": "Control", "setting": "Rattus norvegicus [9]", "value": 53, "unit": "%"}, {"measurement": "ED50", "setting": "Rattus norvegicus [10]", "value": 10, "unit": "µmol/kg"}, {"measurement": "ED50", "setting": "Rattus norvegicus [11]", "value": 7, "unit": "µmol/kg"}, {"measurement": "ED50", "setting": "Rattus norvegicus [12]", "value": 1.5, "unit": "µmol/kg"}, {"measurement": "ED50", "setting": "Rattus norvegicus [13]", "value": 13, "unit": "µmol/kg"}, {"measurement": "Control", "setting": "Rattus norvegicus [14]", "value": 63, "unit": "%"}, {"measurement": "Control", "setting": "Rattus norvegicus [15]", "value": 79, "unit": "%"}, {"measurement": "Control", "setting": "Rattus norvegicus [16]", "value": 99, "unit": "%"}, {"measurement": "Control", "setting": "Rattus norvegicus [17]", "value": 99, "unit": "%"}, {"measurement": "Control", "setting": "Rattus norvegicus [18]", "value": 47, "unit": "%"}, {"measurement": "Control", "setting": "Rattus norvegicus [19]", "value": 42, "unit": "%"}, {"measurement": "Control", "setting": "Rattus norvegicus [20]", "value": 58, "unit": "%"}, {"measurement": "ED50", "setting": "Rattus norvegicus [21]", "value": 1.5, "unit": "µmol/kg"}, {"measurement": "Control", "setting": "Rattus norvegicus [22]", "value": 101, "unit": "%"}, {"measurement": "Control", "setting": "Rattus norvegicus [23]", "value": 53, "unit": "%"}, {"measurement": "Control", "setting": "Rattus norvegicus [24]", "value": 48, "unit": "%"}, {"measurement": "Control", "setting": "Rattus norvegicus [25]", "value": 58, "unit": "%"}, {"measurement": "Control", "setting": "Rattus norvegicus [26]", "value": 47, "unit": "%"}, {"measurement": "Control", "setting": "Rattus norvegicus [27]", "value": 58, "unit": "%"}, {"measurement": "Control", "setting": "Rattus norvegicus [28]", "value": 84, "unit": "%"}, {"measurement": "ED50", "setting": "Rattus norvegicus [29]", "value": 1, "unit": "µmol/kg"}, {"measurement": "Control", "setting": "Rattus norvegicus [30]", "value": 74, "unit": "%"}, {"measurement": "Control", "setting": "Rattus norvegicus [31]", "value": 97, "unit": "%"}, {"measurement": "Locomotor activity", "setting": "Rattus norvegicus [32]", "value": 197}]}]}
